According to ChEMBL document CHEMBL1129508, “Betulinic acid derivatives: a new class of specific inhibitors of human immunodeficiency virus type 1 entry” (J Med Chem, 1996):
Values belong to the compound of their own block, whether it stands above or below them.

Legend:
CCRF-CEM [1] = experiment: (§1) Inhibitory activity against the HIV-1 in CEM cells; assay type: functional, cell-based; conditions: Homo sapiens
Summary of the method: (§2)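 HIV-1-induced cytopathicity in CEM 4 or MT-4 cell cultures was assessed by counting viable cells after MTT (3-(4,5-dimethylthiazol-2-yl)-2,5-diphenyltetrazolium bromide) staining. IC50 is the concentration that inhibits cytopathicity by 50%. For routine testing, the highest concentration was generally 3 µM, because solubility was limited above 10 µM.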

CCRF-CEM [2] = experiment: Inhibitory activity against the HIV-1 in CEM cells; NA= Not active; assay type: functional, cell-based, Homo sapiens
Summary of the method: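 HIV-1-induced cytopathicity assay in CEM 4 cells. Viable cells were counted after MTT (3-(4,5-dimethylthiazol-2-yl)-2,5-diphenyltetrazolium bromide) staining. IC50 is the concentration that inhibits viral cytopathicity by 50%. For routine testing the top concentration was generally 3 µM, because solubility was limited above 10 µM.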

CCRF-CEM [3] = experiment: Inhibitory activity against the HIV-1 in CEM cells at 1 uM concentration; assay type: functional; conditions: Homo sapiens
MT4 = experiment: Inhibitory activity against the HIV-1 in MT-4 cells; assay type: functional, cell-based; conditions: Homo sapiens; summary of the method: as §2
CCRF-CEM [4] = experiment: Inhibitory Activity against the HIV-1 in CEM cells; assay type: functional, Homo sapiens; summary of the method: as §2
[5] = tested on: Human immunodeficiency virus 1; experiment: Inhibitory activity tested against the HIV-1 in MT-4 cells; assay type: functional, organism-based; conditions: Human immunodeficiency virus 1, MT4; summary of the method: as §2
CCRF-CEM [6] = experiment: as §1; assay type: functional, Homo sapiens; summary of the method: as §2

IC50 (CCRF-CEM [1]): 3 µM
SMILES: C=C(C)[C@@H]1CC[C@]2(C(=O)NCCCCCC(=O)NCCCC(=O)O)CC[C@]3(C)[C@H](CCC4[C@@]5(C)CC[C@H](O)C(C)(C)[C@@H]5CC[C@]43C)[C@@H]12 (some centres undefined)

SMILES: C=C(C)[C@@H]1CC[C@]2(C(=O)NCCCC(=O)O)CC[C@]3(C)[C@H](CCC4[C@@]5(C)CC[C@H](O)C(C)(C)[C@@H]5CC[C@]43C)[C@@H]12 (some centres undefined)
IC50 (CCRF-CEM [2]): Not Active

SMILES: C=C(C)[C@@H]1CC[C@]2(C(=O)NCCCCC(=O)O)CC[C@]3(C)[C@H](CC[C@@H]4[C@@]5(C)CC[C@H](O)C(C)(C)[C@@H]5CC[C@]43C)[C@@H]12
inhibition at 1 µM (CCRF-CEM [3]): 46%

IC50 (CCRF-CEM [1]): 2.3 µM
SMILES: C=C(C)[C@@H]1CC[C@]2(C(=O)NCCCCCC(=O)O)CC[C@]3(C)[C@H](CC[C@@H]4[C@@]5(C)CC[C@H](O)C(C)(C)[C@@H]5CC[C@]43C)[C@@H]12
IC50 (MT4): 2.4 µM

SMILES: C=C(C)[C@@H]1CC[C@]2(C(=O)NCC(=O)O)CC[C@]3(C)[C@H](CCC4[C@@]5(C)CC[C@H](O)C(C)(C)[C@@H]5CC[C@]43C)[C@@H]12 (some centres undefined)
IC50 (CCRF-CEM [2]): Not Active

SMILES: Cc1ccnc2c1NC(=O)c1cccnc1N2C1CC1 [NEVIRAPINE]
IC50 (CCRF-CEM [1]): 0.084 µM

IC50 (CCRF-CEM [2]): Not Active
SMILES: C=C(C)[C@@H]1CC[C@]2(C(=O)NCCC(=O)O)CC[C@]3(C)[C@H](CC[C@@H]4[C@@]5(C)CC[C@H](O)C(C)(C)[C@@H]5CC[C@]43C)[C@@H]12

SMILES: C=C(C)[C@@H]1CC[C@]2(C(=O)NCCCCCCCCCCCCC(=O)O)CC[C@]3(C)[C@H](CCC4[C@@]5(C)CC[C@H](O)C(C)(C)[C@@H]5CC[C@]43C)[C@@H]12 (some centres undefined)
Inhibition (CCRF-CEM [4]): 35%

IC50 (CCRF-CEM [1]): 12 µM
IC50 [5]: 4.3 µM
SMILES: C=C(C)[C@@H]1CC[C@]2(C(=O)NCCCCCCC(=O)O)CC[C@]3(C)[C@H](CC[C@@H]4[C@@]5(C)CC[C@H](O)C(C)(C)[C@@H]5CC[C@]43C)[C@@H]12

IC50 (CCRF-CEM [1]): 4.5 µM
SMILES: C=C(C)[C@@H]1CC[C@]2(C(=O)NCCCCC(=O)NCCCCC(=O)O)CC[C@]3(C)[C@H](CCC4[C@@]5(C)CC[C@H](O)C(C)(C)[C@@H]5CC[C@]43C)[C@@H]12 (some centres undefined)

SMILES: C=C(C)[C@@H]1CC[C@]2(C(=O)NCCC(=O)NCCCCCCC(=O)O)CC[C@]3(C)[C@H](CCC4[C@@]5(C)CC[C@H](O)C(C)(C)[C@@H]5CC[C@]43C)[C@@H]12 (some centres undefined)
Inhibition (CCRF-CEM [6]): 20%

SMILES: C=C(C)[C@@H]1CC[C@]2(C(=O)NCC(=O)NCCCCCCCC(=O)O)CC[C@]3(C)[C@H](CCC4[C@@]5(C)CC[C@H](O)C(C)(C)[C@@H]5CC[C@]43C)[C@@H]12 (some centres undefined)
Inhibition (CCRF-CEM [4]): 30%
